Measured values from ChEMBL document CHEMBL1649247, “Fluoroquinolone resistance in Mycobacterium tuberculosis and mutations in gyrA and gyrB” (2009).
Converted amounts (≈) assume the structure as drawn. The source made the active and inactive calls. No cut-off for these calls is given here.

Assays:
[1] = tested on: Mycobacterium tuberculosis; assay: Antimycobacterial activity against multidrug-resistant Mycobacterium tuberculosis 08-0790 harboring gyrA Ala90Val mutant gene by resazurin microtiter assay; format: functional
Procedure, shortened: (§1)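 MIC was read by resazurin microtiter assay against ofloxacin, moxifloxacin and gatifloxacin. Isolates were used as fresh Löwenstein-Jensen subcultures kept at 37°C for no longer than 4 weeks.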

[2] = tested on: Mycobacterium tuberculosis; assay: Antimycobacterial activity against Mycobacterium tuberculosis 02-1975 harboring gyrA Asp94Gly mutant gene by resazurin microtiter assay; format: functional
Procedure, shortened: (§2)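 Isolates taken from fresh Löwenstein-Jensen subcultures grown at 37°C for at most 4 weeks. Drug stocks 1 mg/ml in 0.1 N NaOH, filter sterilized, stored at −20°C less than 2 months. MIC read by resazurin microtiter assay following a previously described protocol.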

[3] = tested on: Mycobacterium tuberculosis; assay: Antimycobacterial activity against multidrug-resistant Mycobacterium tuberculosis 01-2614 harboring gyrA Asp94Gly mutant gene by resazurin microtiter assay; format: functional; procedure, shortened: as §2
[4] = tested on: Mycobacterium tuberculosis; assay: Antimycobacterial activity against multidrug-resistant Mycobacterium tuberculosis 08-0744 harboring gyrA Asp94Tyr mutant gene by resazurin microtiter assay; format: functional; procedure, shortened: as §1
[5] = tested on: Mycobacterium tuberculosis; assay: Antimycobacterial activity against multidrug-resistant Mycobacterium tuberculosis 08-0821 harboring gyrA Asp94Tyr mutant gene by resazurin microtiter assay; format: functional; procedure, shortened: as §1
[6] = tested on: Mycobacterium tuberculosis; assay: Antimycobacterial activity against Mycobacterium tuberculosis 04-0649 harboring gyrA Asp94Asn mutant gene by resazurin microtiter assay; format: functional; procedure, shortened: as §2
[7] = tested on: Mycobacterium tuberculosis; assay: Antimycobacterial activity against multidrug-resistant Mycobacterium tuberculosis 01-0172 harboring gyrA Asp94Ala mutant gene by resazurin microtiter assay; format: functional; procedure, shortened: as §2
[8] = tested on: Mycobacterium tuberculosis; assay: Antimycobacterial activity against multidrug-resistant Mycobacterium tuberculosis 02-1234 harboring gyrA Asn533Thr gyrB mutant gene by resazurin microtiter assay; format: functional; procedure, shortened: as §2
[9] = tested on: Mycobacterium tuberculosis; assay: Antimycobacterial activity against Mycobacterium tuberculosis 08-0815 harboring gyrA Thr80Ala and Ala90Gly mutant gene by resazurin microtiter assay; format: functional; procedure, shortened: as §2
[10] = tested on: Mycobacterium tuberculosis; assay: Antimycobacterial activity against multidrug-resistant Mycobacterium tuberculosis 08-0746 by resazurin microtiter assay; format: functional; procedure, shortened: as §1
[11] = tested on: Mycobacterium tuberculosis; assay: Antimycobacterial activity against multidrug-resistant Mycobacterium tuberculosis 08-0779 by resazurin microtiter assay; format: functional; procedure, shortened: as §1
[12] = tested on: Mycobacterium tuberculosis; assay: Antimycobacterial activity against multidrug-resistant Mycobacterium tuberculosis 02-2934 harboring gyrA Ala90Val mutant gene assessed as microbial susceptibility by agar proportion method; format: functional, organism-based
Procedure, shortened: (§3)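 Clinical isolates freshly subcultured on Löwenstein-Jensen medium, held at 37°C no longer than 4 weeks. Fluoroquinolone stocks 1 mg/ml in 0.1 N NaOH, filter sterilized, kept at −20°C under 2 months. Standard proportion method on 7H11 agar; breakpoints 2 mg/liter ofloxacin, 0.5 mg/liter moxifloxacin and gatifloxacin; scored susceptible or resistant.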

[13] = tested on: Mycobacterium tuberculosis; assay: Antimycobacterial activity against multidrug-resistant Mycobacterium tuberculosis 01-1647 harboring gyrA Ala90Val mutant gene assessed as microbial susceptibility by agar proportion method; format: functional, organism-based; procedure, shortened: as §3
[14] = tested on: Mycobacterium tuberculosis; assay: Antimycobacterial activity against multidrug-resistant Mycobacterium tuberculosis 01-0930 harboring gyrA Ala90Val mutant gene assessed as microbial susceptibility by agar proportion method; format: functional, organism-based; procedure, shortened: as §3
[15] = tested on: Mycobacterium tuberculosis; assay: Antimycobacterial activity against multidrug-resistant Mycobacterium tuberculosis 08-0790 harboring gyrA Ala90Val mutant gene assessed as microbial susceptibility by agar proportion method; format: functional, organism-based
Procedure, shortened: (§4)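 Clinical isolates freshly subcultured on Löwenstein-Jensen medium at 37°C for no more than 4 weeks. Susceptibility by standard proportion method on 7H11 agar at breakpoints of 2 mg/liter ofloxacin and 0.5 mg/liter moxifloxacin and gatifloxacin. Drug stocks 1 mg/ml in 0.1 N NaOH, filter sterilized, held at −20°C under 2 months. Isolates scored susceptible or resistant.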

[16] = tested on: Mycobacterium tuberculosis; assay: Antimycobacterial activity against multidrug-resistant Mycobacterium tuberculosis 08-0791 harboring gyrA Ala90Val mutant gene assessed as microbial susceptibility by agar proportion method; format: functional, organism-based; procedure, shortened: as §4
[17] = tested on: Mycobacterium tuberculosis; assay: Antimycobacterial activity against multidrug-resistant Mycobacterium tuberculosis 08-0797 harboring gyrA Ala90Val mutant gene assessed as microbial susceptibility by agar proportion method; format: functional, organism-based; procedure, shortened: as §4
[18] = tested on: Mycobacterium tuberculosis; assay: Antimycobacterial activity against multidrug-resistant Mycobacterium tuberculosis 01-2614 harboring gyrA Asp94Gly mutant gene assessed as microbial susceptibility by agar proportion method; format: functional, organism-based; procedure, shortened: as §3
[19] = tested on: Mycobacterium tuberculosis; assay: Antimycobacterial activity against multidrug-resistant Mycobacterium tuberculosis 08-0810 harboring gyrA Asp94Tyr mutant gene assessed as microbial susceptibility by agar proportion method; format: functional, organism-based; procedure, shortened: as §4
[20] = tested on: Mycobacterium tuberculosis; assay: Antimycobacterial activity against multidrug-resistant Mycobacterium tuberculosis 08-0821 harboring gyrA Asp94Tyr mutant gene assessed as microbial susceptibility by agar proportion method; format: functional, organism-based; procedure, shortened: as §4
[21] = tested on: Mycobacterium tuberculosis; assay: Antimycobacterial activity against multidrug-resistant Mycobacterium tuberculosis 02-0319 harboring gyrA Asp94Ala mutant gene assessed as microbial susceptibility by agar proportion method; format: functional, organism-based; procedure, shortened: as §3
[22] = tested on: Mycobacterium tuberculosis; assay: Antimycobacterial activity against multidrug-resistant Mycobacterium tuberculosis 01-0172 harboring gyrA Asp94Ala mutant gene assessed as microbial susceptibility by agar proportion method; format: functional, organism-based; procedure, shortened: as §3
[23] = tested on: Mycobacterium tuberculosis; assay: Antimycobacterial activity against multidrug-resistant Mycobacterium tuberculosis 04-0519 harboring gyrA Ala90Val and Asp94Asn mutant gene assessed as microbial susceptibility by agar proportion method; format: functional, organism-based; procedure, shortened: as §4
[24] = tested on: Mycobacterium tuberculosis; assay: Antimycobacterial activity against Mycobacterium tuberculosis 08-0745 harboring gyrA Asp89Asn mutant gene assessed as microbial susceptibility by agar proportion method; format: functional, organism-based; procedure, shortened: as §3
[25] = tested on: Mycobacterium tuberculosis; assay: Antimycobacterial activity against multidrug-resistant Mycobacterium tuberculosis 02-1234 harboring gyrA Asn533Thr gyrB mutant gene assessed as microbial susceptibility by agar proportion method; format: functional, organism-based; procedure, shortened: as §3
[26] = tested on: Mycobacterium tuberculosis; assay: Antimycobacterial activity against multidrug-resistant Mycobacterium tuberculosis 08-0794 harboring gyrA Thr80Ala mutant gene assessed as microbial susceptibility by agar proportion method; format: functional, organism-based; procedure, shortened: as §4
[27] = tested on: Mycobacterium tuberculosis; assay: Antimycobacterial activity against Mycobacterium tuberculosis 08-0769 harboring gyrA putative promoter mutant gene assessed as microbial susceptibility by agar proportion method; format: functional, organism-based; procedure, shortened: as §3
[28] = tested on: Mycobacterium tuberculosis; assay: Antimycobacterial activity against multidrug-resistant Mycobacterium tuberculosis 08-0779 assessed as microbial susceptibility by agar proportion method; format: functional, organism-based; procedure, shortened: as §4
[29] = tested on: Mycobacterium tuberculosis; assay: Antimycobacterial activity against Mycobacterium tuberculosis 00-0715 harboring gyrA Ala90Val mutant gene by resazurin microtiter assay; format: functional; procedure, shortened: as §2
[30] = tested on: Mycobacterium tuberculosis; assay: Antimycobacterial activity against multidrug-resistant Mycobacterium tuberculosis 02-2934 harboring gyrA Ala90Val mutant gene by resazurin microtiter assay; format: functional; procedure, shortened: as §2
[31] = tested on: Mycobacterium tuberculosis; assay: Antimycobacterial activity against multidrug-resistant Mycobacterium tuberculosis 08-0757 harboring gyrA Ala90Val mutant gene by resazurin microtiter assay; format: functional; procedure, shortened: as §1

SMILES	MIC [1] [µg/mL]	MIC [2] [µg/mL]	MIC [3] [µg/mL]	MIC [5] [µg/mL]	MIC [6] [µg/mL]	MIC [7] [µg/mL]	MIC [8] [µg/mL]	MIC [9]	MIC [10] [µg/mL]	MIC [11] [µg/mL]	Activity [12]	Activity [13]	Activity [14]	Activity [15]	Activity [16]	Activity [17]	Activity [18]	Activity [19]	Activity [20]	Activity [21]	further results
COc1c(N2CCNC(C)C2)c(F)cc2c(=O)c(C(=O)O)cn(C3CC3)c12 (stereo unspecified) [GATIFLOXACIN]	0.5 (≈ 1.33 µM)	1 (≈ 2.66 µM)	1 (≈ 2.66 µM)	1 (≈ 2.66 µM)	1 (≈ 2.66 µM)	0.25 (≈ 0.666 µM)	0.5 (≈ 1.33 µM)	<=0.062 mg/L	≤ 0.062	≤ 0.062	inactive	inactive	inactive	inactive	inactive	inactive	inactive	inactive	inactive	inactive	MIC [4]: 1 µg/mL (≈ 2.66 µM); Activity [22]: inactive; Activity [23]: inactive; Activity [24]: inactive; Activity [25]: inactive; Activity [26]: Active; Activity [27]: Active; Activity [28]: Active; MIC [29]: 0.5 µg/mL (≈ 1.33 µM); MIC [30]: 0.25 µg/mL (≈ 0.666 µM); MIC [31]: 1 µg/mL (≈ 2.66 µM)
COc1c(N2C[C@@H]3CCCN[C@@H]3C2)c(F)cc2c(=O)c(C(=O)O)cn(C3CC3)c12 [MOXIFLOXACIN]	1 (≈ 2.49 µM)	2 (≈ 4.98 µM)	2 (≈ 4.98 µM)	4 (≈ 9.96 µM)	4 (≈ 9.96 µM)	0.5 (≈ 1.25 µM)	0.5 (≈ 1.25 µM)	<=0.125 mg/L	≤ 0.125	≤ 0.125	inactive	inactive	inactive	inactive	inactive	inactive	inactive	inactive	inactive	inactive	Activity [22]: inactive; Activity [23]: inactive; Activity [24]: inactive; Activity [25]: inactive; Activity [26]: Active; Activity [27]: Active; Activity [28]: Active; MIC [29]: 0.5 µg/mL (≈ 1.25 µM); MIC [30]: 0.25 µg/mL (≈ 0.623 µM)
CC1COc2c(N3CCN(C)CC3)c(F)cc3c(=O)c(C(=O)O)cn1c23 (stereo unspecified) [OFLOXACIN]	4 (≈ 11.1 µM)	8 (≈ 22.1 µM)	16 (≈ 44.3 µM)	8 (≈ 22.1 µM)	16 (≈ 44.3 µM)	4 (≈ 11.1 µM)	1 (≈ 2.77 µM)	<=0.25 mg/L	0.5 (≈ 1.38 µM)	0.5 (≈ 1.38 µM)	inactive	inactive	inactive	inactive	inactive	inactive	inactive	inactive	inactive	inactive	MIC [4]: 8 µg/mL (≈ 22.1 µM); Activity [22]: inactive; Activity [23]: inactive; Activity [24]: inactive; Activity [25]: Active; Activity [26]: Active; Activity [27]: Active; Activity [28]: Active; MIC [29]: 4 µg/mL (≈ 11.1 µM); MIC [30]: 4 µg/mL (≈ 11.1 µM); MIC [31]: 8 µg/mL (≈ 22.1 µM)
